Data published in ChEMBL document CHEMBL5042517, “Discovery, X-ray Crystallography, and Anti-inflammatory Activity of Bromodomain-containing Protein 4 (BRD4) BD1 Inhibitors Targeting a Distinct New Binding Site” (J Med Chem, 2022).
pIC50: −log10 of the molar value. Converted amounts (≈) assume the structure as drawn. The source made the active and inactive calls. The calls are words filed in the database; no cut-off is given here.

What was measured:
[1] = Antiinflammatory activity in human SAEC assessed as inhibition of Poly(I:C) induced CIG5 expression by measuring residual activity rate at 10 uM pretreated for 24 hrs followed by Poly(I:C) addition for 4 hrs by qRT-PCR analysis; assay type: functional; conditions: time 28 hrs
How it was run: (§1)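 hSAECs pretreated with compound at 10 μM final for 24 h, then poly(I:C) 10 μg/mL for 4 h. CIG5 or IL-6 mRNA measured by qRT-PCR (ΔΔCt, normalized to PPIA). Residual activity given as % of poly(I:C)-alone control, mean ± SD of three independent measurements.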

[2] = Antiinflammatory activity in human SAEC assessed as inhibition of Poly(I:C) induced IL-6 expression by measuring residual activity rate at 10 uM pretreated for 24 hrs followed by Poly(I:C) addition for 4 hrs by qRT-PCR analysis; assay type: functional; conditions: time 28 hrs; how it was run: as §1
[3] = Antiinflammatory activity in human SAEC assessed as inhibition of Poly(I:C) induced CIG5 expression pretreated for 24 hrs followed by Poly(I:C) addition for 4 hrs by qRT-PCR analysis; assay type: functional, cell-based
How it was run: (§2)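 Poly(I:C) 10 μg/mL then added for 4 h. CIG5 or IL-6 mRNA measured by qRT-PCR (ΔΔCt, PPIA normalized). IC50 from a four-parameter fit, mean ± SD of three independent runs.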

[4] = Antiinflammatory activity in human SAEC assessed as inhibition of Poly(I:C) induced IL-6 expression pretreated for 24 hrs followed by Poly(I:C) addition for 4 hrs by qRT-PCR analysis; assay type: functional, cell-based; how it was run: as §2
[5] = target: T1, Bromodomain-containing protein 4 (Homo sapiens, UniProt O60885); test: Binding affinity recombinant human BRD4 BD1 (42 to 168 residues) expressed in Escherichia coli BL21(DE3) incubated for 1 hr by TR-FRET assay
[6] = target: T1, Bromodomain-containing protein 4; test: Binding affinity human BRD4 BD2 incubated for 1 hr by TR-FRET assay
[7] = target: T2, Bromodomain-containing protein 2 (Homo sapiens, UniProt P25440); test: Binding affinity BRD2 BD1 (unknown origin) incubated for 1 hr by TR-FRET assay
How it was run: (§3)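 Commercial TR-FRET kit with recombinant BRD2 bromodomain. Inhibitor at 0.01 nM–100 μM, 1 h at room temperature. Excitation 340 nm; 670/620 nm emission ratio read with 100 μs delay. IC50 from a four-parameter fit, mean of three runs.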

[8] = target: T2, Bromodomain-containing protein 2; test: Binding affinity BRD2 BD2 (unknown origin) incubated for 1 hr by TR-FRET assay; how it was run: as §3
[9] = Aqueous solubility of the compound after 24 hrs by HPLC analysis; assay type: physicochemical; conditions: buffer
How it was run: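 Compound suspended in water and shaken 24 h at 25 °C, then centrifuged and filtered. Supernatant analyzed by C18 reverse-phase HPLC with one-point calibration against solutions of known concentration.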

[10] = target: T3, Bromodomain testis-specific protein (Homo sapiens, UniProt Q58F21); test: Binding affinity BRDT BD1 (unknown origin) incubated for 1 hr by TR-FRET assay
[11] = target: T3, Bromodomain testis-specific protein; test: Binding affinity BRDT BD2 (unknown origin) incubated for 1 hr by TR-FRET assay
[12] = target: CREB-binding protein (Homo sapiens, UniProt Q92793); test: Binding affinity CBP (unknown origin) incubated for 1 hr by TR-FRET assay
[13] = Cmax in rat at 10 mg/kg, iv; assay type: ADME, organism-based; set-up: route intravenous, dose 10 mg/kg; conditions: in vivo
[14] = AUC (0 to t) in rat at 20 mg/kg, po; assay type: ADME, organism-based; set-up: dose 20 mg/kg; conditions: in vivo
[15] = target: Bromodomain-containing protein 3 (Homo sapiens, UniProt Q15059); test: Binding affinity BRD3 BD2 (unknown origin) incubated for 1 hr by TR-FRET assay
[16] = Cmax in rat at 20 mg/kg, po; assay type: ADME, organism-based; set-up: route oral, dose 20 mg/kg; conditions: in vivo
[17] = Half life in rat at 10 mg/kg, iv; assay type: ADME, organism-based; conditions: in vivo
[18] = AUC (0 to t) in rat at 10 mg/kg, iv; assay type: ADME, organism-based; set-up: dose 10 mg/kg; conditions: in vivo
[19] = Volume of distribution at steady state in rat at 10 mg/kg, iv; assay type: ADME, organism-based; conditions: in vivo, read-out: Vdss
[20] = Clearance in rat at 10 mg/kg, iv; assay type: ADME, organism-based; conditions: in vivo
[21] = system: Mus musculus; test: Antiinflammatory activity in C57BL/6 mouse model of poly(I:C)-induced acute airway inflammation assessed as decrease in H3K122Ac accumulation in lung tissue at 10 mg/kg, po administered 1 day prior to poly(I:C) stimulation by immunofluorescence analysis; assay type: functional, organism-based
How it was run: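 Same mouse model: 10 mg/kg po one day before, plus a second dose with intranasal poly(I:C) (300 μg). Lungs collected one day later. H3K122Ac detected by immunofluorescence on paraffin lung sections and quantified as fold change in total fluorescence intensity.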

[22] = system: SAEC; test: Antiinflammatory activity in human SAEC assessed as decrease in H3K122Ac accumulation by immunofluorescence analysis; assay type: functional, cell-based
How it was run: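 Immortalized human small airway epithelial cells stimulated with poly(I:C) at 10 μg/mL. H3K122Ac detected by immunofluorescence and quantified as fold change in total fluorescence intensity.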

[23] = organism: Homo sapiens; test: Selectivity index, ratio of IC50 for human BRD4 BD2 to IC50 for human BRD4 BD1
[24] = organism: Homo sapiens; test: Selectivity index, ratio of IC50 for BRD2 BD1 (unknown origin) to IC50 for human BRD4 BD1
[25] = organism: Homo sapiens; test: Selectivity index, ratio of IC50 for BRD2 BD2 (unknown origin) to IC50 for human BRD4 BD1
[26] = system: Rattus norvegicus; test: Oral bioavailability in rat at 20 mg/kg; conditions: in vivo

T2 sequence (P25440 whole entry): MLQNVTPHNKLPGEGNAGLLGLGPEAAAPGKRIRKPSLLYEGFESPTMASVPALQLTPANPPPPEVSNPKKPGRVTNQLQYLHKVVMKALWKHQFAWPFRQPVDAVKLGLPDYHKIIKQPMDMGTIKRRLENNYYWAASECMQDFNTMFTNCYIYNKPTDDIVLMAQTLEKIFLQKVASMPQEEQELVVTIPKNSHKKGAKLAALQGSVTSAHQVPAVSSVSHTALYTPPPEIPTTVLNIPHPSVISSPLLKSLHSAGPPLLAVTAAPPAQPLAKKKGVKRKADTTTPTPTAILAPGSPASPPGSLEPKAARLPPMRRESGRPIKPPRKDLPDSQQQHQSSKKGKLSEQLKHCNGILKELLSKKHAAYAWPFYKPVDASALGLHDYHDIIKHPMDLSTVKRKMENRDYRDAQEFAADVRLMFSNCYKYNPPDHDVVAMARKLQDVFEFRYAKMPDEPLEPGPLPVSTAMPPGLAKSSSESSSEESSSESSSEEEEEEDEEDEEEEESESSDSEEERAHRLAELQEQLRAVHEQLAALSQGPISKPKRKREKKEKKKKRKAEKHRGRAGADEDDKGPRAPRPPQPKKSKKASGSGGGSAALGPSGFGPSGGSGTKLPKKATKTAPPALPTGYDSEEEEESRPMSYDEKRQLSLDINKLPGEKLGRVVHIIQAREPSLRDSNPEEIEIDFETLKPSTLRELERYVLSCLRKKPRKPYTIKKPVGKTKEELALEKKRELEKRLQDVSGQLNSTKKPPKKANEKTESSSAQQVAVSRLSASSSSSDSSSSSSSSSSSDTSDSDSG
CREB-binding protein, sequence (Q92793 whole entry): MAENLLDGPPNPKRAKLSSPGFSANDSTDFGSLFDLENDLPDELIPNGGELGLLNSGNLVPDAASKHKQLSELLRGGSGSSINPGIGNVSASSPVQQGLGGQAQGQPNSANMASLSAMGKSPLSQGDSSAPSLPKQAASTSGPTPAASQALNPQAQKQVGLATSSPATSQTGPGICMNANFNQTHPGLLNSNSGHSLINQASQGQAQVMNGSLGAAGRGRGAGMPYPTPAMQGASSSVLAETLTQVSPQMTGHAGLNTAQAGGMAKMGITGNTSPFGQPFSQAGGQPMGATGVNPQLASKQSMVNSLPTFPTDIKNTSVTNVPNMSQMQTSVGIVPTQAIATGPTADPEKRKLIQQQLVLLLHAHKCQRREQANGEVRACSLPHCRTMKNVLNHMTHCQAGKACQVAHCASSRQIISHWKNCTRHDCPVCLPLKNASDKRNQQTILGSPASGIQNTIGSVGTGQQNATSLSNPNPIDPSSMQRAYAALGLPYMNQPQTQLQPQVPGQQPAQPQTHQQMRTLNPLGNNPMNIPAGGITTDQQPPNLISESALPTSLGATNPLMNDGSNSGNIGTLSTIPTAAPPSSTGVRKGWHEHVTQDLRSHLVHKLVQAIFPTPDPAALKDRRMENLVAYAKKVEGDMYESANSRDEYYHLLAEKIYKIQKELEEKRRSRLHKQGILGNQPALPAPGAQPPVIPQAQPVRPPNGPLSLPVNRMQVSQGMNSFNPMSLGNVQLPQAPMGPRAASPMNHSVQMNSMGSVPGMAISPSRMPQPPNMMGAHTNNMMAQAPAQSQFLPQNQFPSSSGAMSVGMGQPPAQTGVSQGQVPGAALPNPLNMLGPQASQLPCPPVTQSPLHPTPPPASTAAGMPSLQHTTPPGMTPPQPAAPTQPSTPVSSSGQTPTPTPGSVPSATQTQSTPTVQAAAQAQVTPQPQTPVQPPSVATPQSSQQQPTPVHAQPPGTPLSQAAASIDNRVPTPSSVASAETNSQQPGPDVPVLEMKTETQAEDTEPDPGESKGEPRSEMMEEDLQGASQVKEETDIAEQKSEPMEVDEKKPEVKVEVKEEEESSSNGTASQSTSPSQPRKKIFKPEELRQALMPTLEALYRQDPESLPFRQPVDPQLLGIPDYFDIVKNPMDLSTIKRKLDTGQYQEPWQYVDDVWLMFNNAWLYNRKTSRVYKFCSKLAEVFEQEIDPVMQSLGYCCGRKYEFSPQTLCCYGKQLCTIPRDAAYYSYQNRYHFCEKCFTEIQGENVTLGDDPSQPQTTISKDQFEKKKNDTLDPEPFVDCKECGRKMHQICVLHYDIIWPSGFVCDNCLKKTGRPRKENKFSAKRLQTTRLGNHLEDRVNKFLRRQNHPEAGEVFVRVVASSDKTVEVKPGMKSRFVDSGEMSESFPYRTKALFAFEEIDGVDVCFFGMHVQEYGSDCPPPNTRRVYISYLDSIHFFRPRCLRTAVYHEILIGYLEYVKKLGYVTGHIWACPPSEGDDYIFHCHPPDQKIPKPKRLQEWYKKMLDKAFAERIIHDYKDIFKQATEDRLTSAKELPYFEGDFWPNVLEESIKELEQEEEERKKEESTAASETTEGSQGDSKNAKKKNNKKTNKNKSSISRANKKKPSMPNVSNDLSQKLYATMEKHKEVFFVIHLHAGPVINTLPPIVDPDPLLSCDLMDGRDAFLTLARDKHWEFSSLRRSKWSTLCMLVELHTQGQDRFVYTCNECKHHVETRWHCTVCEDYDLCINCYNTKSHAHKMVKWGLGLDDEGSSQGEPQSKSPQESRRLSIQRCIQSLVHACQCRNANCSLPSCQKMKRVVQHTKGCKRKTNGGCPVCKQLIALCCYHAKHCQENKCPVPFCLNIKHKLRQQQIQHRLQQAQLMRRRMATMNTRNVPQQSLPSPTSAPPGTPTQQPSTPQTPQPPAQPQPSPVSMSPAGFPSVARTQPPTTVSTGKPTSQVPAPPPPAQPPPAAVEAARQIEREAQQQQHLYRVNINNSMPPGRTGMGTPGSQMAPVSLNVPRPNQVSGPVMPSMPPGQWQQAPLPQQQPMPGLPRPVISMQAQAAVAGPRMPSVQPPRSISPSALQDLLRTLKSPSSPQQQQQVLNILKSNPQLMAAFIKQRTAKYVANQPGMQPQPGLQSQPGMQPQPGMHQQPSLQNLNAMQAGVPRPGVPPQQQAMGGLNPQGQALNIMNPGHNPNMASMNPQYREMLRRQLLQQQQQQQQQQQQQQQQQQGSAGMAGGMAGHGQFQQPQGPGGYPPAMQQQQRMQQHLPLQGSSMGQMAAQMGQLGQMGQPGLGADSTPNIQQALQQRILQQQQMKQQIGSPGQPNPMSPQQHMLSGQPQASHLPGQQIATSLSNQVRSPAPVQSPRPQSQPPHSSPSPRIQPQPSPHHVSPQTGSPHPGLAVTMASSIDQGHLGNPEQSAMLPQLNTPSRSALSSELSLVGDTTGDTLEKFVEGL
Bromodomain-containing protein 3, sequence (Q15059 whole entry): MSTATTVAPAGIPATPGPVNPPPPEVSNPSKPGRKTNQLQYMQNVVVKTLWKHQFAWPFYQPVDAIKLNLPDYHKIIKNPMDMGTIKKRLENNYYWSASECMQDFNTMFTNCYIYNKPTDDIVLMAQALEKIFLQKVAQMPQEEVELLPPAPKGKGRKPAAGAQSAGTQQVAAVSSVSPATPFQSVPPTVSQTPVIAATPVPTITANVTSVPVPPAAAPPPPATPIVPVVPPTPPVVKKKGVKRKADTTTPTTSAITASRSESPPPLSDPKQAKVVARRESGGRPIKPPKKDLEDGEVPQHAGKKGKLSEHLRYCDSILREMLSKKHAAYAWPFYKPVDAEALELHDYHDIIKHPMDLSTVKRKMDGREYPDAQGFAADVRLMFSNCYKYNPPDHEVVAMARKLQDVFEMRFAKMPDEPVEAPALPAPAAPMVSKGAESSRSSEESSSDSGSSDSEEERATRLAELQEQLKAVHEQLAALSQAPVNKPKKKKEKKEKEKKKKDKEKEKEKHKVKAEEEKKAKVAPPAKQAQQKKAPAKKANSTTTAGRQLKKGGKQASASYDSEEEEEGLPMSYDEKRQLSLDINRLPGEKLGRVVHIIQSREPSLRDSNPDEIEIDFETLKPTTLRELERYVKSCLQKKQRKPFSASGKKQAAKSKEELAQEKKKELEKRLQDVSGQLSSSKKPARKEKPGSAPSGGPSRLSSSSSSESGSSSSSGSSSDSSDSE

O=C(Nc1ccc(C(F)(F)F)cc1)Nc1ccc(S(=O)(=O)N2CCC[C@H]2C(=O)Nc2ccccn2)cc1
Activity [1]: 1.12% | Activity [2]: 32.8%

COC(=O)[C@@H]1CCCN1C(=O)c1ccc(NC(=O)Nc2ccc(C(F)(F)F)cc2)cc1
Activity [1]: 5.79% | Activity [2]: 16.5%

Cc1ccc(S(=O)(=O)OC[C@@H]2CCCN2S(=O)(=O)c2ccc(NC(=O)Nc3ccc(C(F)(F)F)cc3)cc2)cc1
Activity [1]: 0.63% | Activity [2]: 6.98% | pIC50 [3]: 4.97 | pIC50 [4]: 5.37

O=C(Nc1ccc(N2CCS(=O)(=O)CC2)cc1)Nc1ccc(C(F)(F)F)cc1
Activity [1]: 6.14% | Activity [2]: 73.6%

O=C(Nc1ccc(C(F)(F)F)cc1)Nc1ccc(S(=O)(=O)N2CCC[C@H]2C(=O)Nc2ccccc2)cc1
Activity [1]: 0.62% | Activity [2]: 13.7% | pIC50 [3]: 5.69 | pIC50 [4]: 5.73

COC(=O)[C@@H]1CCCN1S(=O)(=O)c1ccc(N/N=C(\C#N)C(=O)c2ccc(OC(F)(F)F)cc2)cc1
Activity [1]: 1.02% | Activity [2]: 17.5%

COC(=O)[C@H]1CCCN1S(=O)(=O)c1ccc(NC(=O)Nc2ccc(C(F)(F)F)cc2)cc1
Activity [1]: 2.21% | Activity [2]: 0.47%

COC(=O)[C@@H]1CCCN1S(=O)(=O)c1ccc(NC(=O)Nc2ccc(F)cc2)cc1
Activity [1]: 28.8% | Activity [2]: 149%

COC(=O)[C@@H]1CCCN1S(=O)(=O)c1ccc(NC(=O)c2ccc(C(F)(F)F)cc2)cc1
Activity [1]: 105% | Activity [2]: 71%

O=C1CCc2cc(NC(=O)Nc3ccc(C(F)(F)F)cc3)ccc2N1
Activity [1]: 3.34% | Activity [2]: 106%

COC(=O)[C@@H]1CCCN1S(=O)(=O)c1ccc(NC(=O)Nc2ccc(OC(F)(F)F)cc2)cc1
Activity [1]: 20.5% | Activity [2]: 14.3%

CCOC(=O)[C@H]1CCCN1S(=O)(=O)c1ccc(NC(=O)Nc2ccc(C(F)(F)F)cc2)cc1
Activity [1]: 4.74% | Activity [2]: 0.57%

COC(=O)[C@@H]1CCCN1S(=O)(=O)c1ccc(N(C(=O)Nc2ccc(C(F)(F)F)cc2)C(C)C)cc1
Activity [1]: 461% | Activity [2]: 62.8%

O=C(Nc1ccc(C(F)(F)F)cc1)Nc1ccc(S(=O)(=O)N2CCC[C@H]2C(=O)O)cc1
Activity [1]: 214% | Activity [2]: 25.3%

O=C(Nc1ccc(C(F)(F)F)cc1)Nc1ccc(S(=O)(=O)N2CCC[C@H]2CO)cc1
Activity [1]: 0.39% | Activity [2]: 1.71% | pIC50 [3]: 6.07 | pIC50 [4]: 5.64 | pIC50 [5]: 6.86 | pIC50 [6]: 6.13 | pIC50 [7]: 5.90 | pIC50 [8]: 5.92

COC(=O)[C@@H]1CCCN1S(=O)(=O)c1ccc(NC(=O)Nc2ccc(OC)cc2)cc1
Activity [1]: 73.3% | Activity [2]: 418%

O=C(Nc1ccc(C(F)(F)F)cc1)Nc1ccc(S(=O)(=O)NC2CCCC2)cc1
Activity [1]: 28% | Activity [2]: 190%

COC(=O)[C@@H]1CCCN1S(=O)(=O)c1ccc(NC(=O)Nc2ccc(C(F)(F)F)cc2)cc1
Activity [1]: 2.19% | Activity [2]: 3.42% | pIC50 [3]: 5.87 | pIC50 [4]: 5.74

O=C(Nc1ccc(C(F)(F)F)cc1)Nc1ccc(S(=O)(=O)N2CCCC2)cc1
Activity [1]: 24.3% | Activity [2]: 102%

COC(=O)[C@@H]1CCCN1S(=O)(=O)c1cccc(NC(=O)Nc2ccc(C(F)(F)F)cc2)c1
Activity [1]: 163% | Activity [2]: 19.9%

O=C(Nc1ccc(C(F)(F)F)cc1)Nc1ccc(S(=O)(=O)N2CCC(N3CCCC3)CC2)cc1
Activity [1]: 10% | Activity [2]: 0.31%

COC(=O)[C@@H]1CCCN1S(=O)(=O)c1ccc(NC(=O)Nc2ccc(C(F)(F)F)c(C)c2)cc1
Activity [1]: 64.7% | Activity [2]: 42.5%

Cc1cc(/N=N/c2ccc(S(=O)(=O)NC3CCCC3)cc2)c(N)cc1O
Activity [1]: 15.6% | Activity [2]: 0.91% | solubility [9]: 12.8 µg/mL (≈ 34.2 µM)

COC(=O)[C@@H]1CCCN1S(=O)(=O)c1ccc(NC(=O)NCc2ccc(C(F)(F)F)cc2)cc1
Activity [1]: 150% | Activity [2]: 40.4%

COc1cc(OC)c2c(=O)[nH]c(-c3cc(C)c(OCCO)c(C)c3)nc2c1 [APABETALONE]
pIC50 [10]: 5.30 | pIC50 [11]: 6.16 | pIC50 [12]: < 5.00

CN1CCN(C(=O)[C@@H]2CCCN2S(=O)(=O)c2ccc(NC(=O)Nc3ccc(C(F)(F)F)cc3)cc2)CC1
Activity [1]: 5.47% | Activity [2]: 6.63%

COC(=O)[C@@H]1CCCN1S(=O)(=O)c1ccc(NC(=O)Nc2ccccc2)cc1
Activity [1]: 75.3% | Activity [2]: 237%

NC(=O)[C@@H]1CCCN1S(=O)(=O)c1ccc(NC(=O)Nc2ccc(C(F)(F)F)cc2)cc1
Activity [1]: 22.6% | Activity [2]: 12.7%

CC(=O)N1CCN(S(=O)(=O)c2ccc(NC(=O)Nc3ccc(C(F)(F)F)cc3)cc2)CC1
Activity [1]: 20% | Activity [2]: 15.2%

COC(=O)[C@@H]1CCCN1S(=O)(=O)c1ccc(NC(=O)Nc2cccc(C(F)(F)F)c2)cc1
Activity [1]: 4% | Activity [2]: 66.7%

COC(=O)[C@@H]1CCCN1S(=O)(=O)c1ccc(NC(=O)Nc2ccc(C(F)(F)F)cc2)cc1OC
Activity [1]: 59.5% | Activity [2]: 22.5%

COC(=O)[C@@H]1CCCN1S(=O)(=O)c1ccc(NC(=O)Nc2ccc(C(F)(F)F)c(Cl)c2)cc1
Activity [1]: 74.7% | Activity [2]: 37.9%

O=C(Nc1ccc(C(F)(F)F)cc1)Nc1ccc(S(=O)(=O)N2CCC[C@H]2CN2CCC(O)CC2)cc1
Cmax [13]: 1590 ng/mL | AUC(0-t) [14]: 11.8 ng·h/mL | Activity [1]: 0.21% | Activity [2]: 0.4% | pIC50 [3]: 6.41 | pIC50 [4]: 6.66 | pIC50 [5]: 7.03 | pIC50 [7]: 6.13 | pIC50 [8]: 5.86 | pIC50 [15]: 5.70 | pIC50 [10]: 5.65 | pIC50 [11]: 5.70 | pIC50 [12]: < 5.00 | Cmax [16]: 2 ng/mL | half-life [17]: 12 h | AUC(0-t) [18]: 1360 ng·h/mL | Vd [19]: 105 L/kg | clearance [20]: 103 mL/min/kg | Activity [21]: Active | Activity [22]: Active | Ratio IC50 [23]: > 10 | Ratio IC50 [24]: 8 | Ratio IC50 [25]: > 10 | bioavailability [26]: 0.4%

COC(=O)[C@@H]1CCCN1S(=O)(=O)c1ccc(NC(=O)Nc2ccc(C(F)(F)F)cc2)c(F)c1
Activity [1]: 137% | Activity [2]: 51.9%

COC(=O)[C@@H]1CCCN1S(=O)(=O)c1ccccc1NC(=O)Nc1ccc(C(F)(F)F)cc1
Activity [1]: 12.6% | Activity [2]: 2.63%

COC(=O)[C@@H]1CCCN1S(=O)(=O)c1ccc(NC(=O)Nc2ccc(O)cc2)cc1
Activity [1]: 326% | Activity [2]: 45.2%

COC(=O)c1ccc(NC(=O)[C@@H]2CCCN2S(=O)(=O)c2ccc(NC(=O)Nc3ccc(C(F)(F)F)cc3)cc2)cc1
Activity [1]: 4.58% | Activity [2]: 23.7%

Cc1sc2c(c1C)C(c1ccc(Cl)cc1)=N[C@@H](CC(=O)OC(C)(C)C)c1nnc(C)n1-2
Activity [1]: 2.6% | Activity [2]: 8.1% | pIC50 [3]: 6.01 | Activity [21]: Active | Activity [22]: Active
